Test results reported in ChEMBL document CHEMBL1165965, “Synthesis and structure-activity relationships of 1,2,3,4-tetrahydropyrido[2,3-b]pyrazines as potent and selective inhibitors of the anaplastic lymphoma kinase” (Bioorg Med Chem, 2010).

Tests used:
[1] = target: Phosphatidylinositol 4-phosphate 3-kinase C2 domain-containing subunit beta (Homo sapiens) (UniProt O00750); assay: Inhibition of PIK3C2B at 1 uM
[2] = target: Tyrosine-protein kinase Fes/Fps (Homo sapiens) (UniProt P07332); assay: Inhibition of FES at 1 uM
Procedure, shortened: (§1)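 Single-concentration screen using Ambit Bioscience KINOMEscan technology across a panel of 250–400 kinases. Per-kinase inhibition from this screen was summarized as S(90), the fraction of kinases inhibited by more than 90%.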

[3] = target: T1, Tyrosine-protein kinase Mer (Homo sapiens) (UniProt Q12866); assay: Inhibition of MERTK at 1 uM
T1 sequence (whole entry): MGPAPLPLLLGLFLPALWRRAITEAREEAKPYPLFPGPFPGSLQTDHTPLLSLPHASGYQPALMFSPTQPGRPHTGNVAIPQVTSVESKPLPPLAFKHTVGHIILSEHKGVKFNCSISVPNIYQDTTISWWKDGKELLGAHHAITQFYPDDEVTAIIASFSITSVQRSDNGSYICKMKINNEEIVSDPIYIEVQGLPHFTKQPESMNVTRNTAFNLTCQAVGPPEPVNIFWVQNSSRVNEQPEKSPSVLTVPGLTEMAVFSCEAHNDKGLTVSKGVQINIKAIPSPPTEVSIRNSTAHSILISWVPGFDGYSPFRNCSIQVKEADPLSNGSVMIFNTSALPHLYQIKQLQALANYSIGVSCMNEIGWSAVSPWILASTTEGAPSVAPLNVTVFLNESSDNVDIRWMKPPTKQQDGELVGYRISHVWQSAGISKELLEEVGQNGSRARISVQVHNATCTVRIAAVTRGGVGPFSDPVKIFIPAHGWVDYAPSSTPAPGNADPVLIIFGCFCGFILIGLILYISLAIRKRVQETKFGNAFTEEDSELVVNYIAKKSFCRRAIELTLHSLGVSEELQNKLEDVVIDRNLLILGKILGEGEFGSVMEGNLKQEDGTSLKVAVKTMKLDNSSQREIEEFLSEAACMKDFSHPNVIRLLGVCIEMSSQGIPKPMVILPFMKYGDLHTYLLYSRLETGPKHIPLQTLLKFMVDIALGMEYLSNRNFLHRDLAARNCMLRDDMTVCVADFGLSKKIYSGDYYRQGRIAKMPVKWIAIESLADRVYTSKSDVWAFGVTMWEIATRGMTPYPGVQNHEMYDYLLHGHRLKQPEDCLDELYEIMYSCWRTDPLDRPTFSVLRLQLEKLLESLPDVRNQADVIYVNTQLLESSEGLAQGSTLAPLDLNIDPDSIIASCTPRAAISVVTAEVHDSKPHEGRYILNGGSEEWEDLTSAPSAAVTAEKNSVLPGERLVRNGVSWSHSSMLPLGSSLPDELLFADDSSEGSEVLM
Procedure, shortened: (§2)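 Kinase-panel screen using KINOMEscan technology, with 250–400 kinases per panel. Each compound was tested at a single concentration, and inhibition of each kinase was recorded. Selectivity was summarised as S(90), the fraction of kinases inhibited by more than 90%.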

[4] = target: T2, MAP/microtubule affinity-regulating kinase 4 (Homo sapiens) (UniProt Q96L34); assay: Inhibition of MARK4 at 1 uM; procedure, shortened: as §2
T2 sequence (whole entry): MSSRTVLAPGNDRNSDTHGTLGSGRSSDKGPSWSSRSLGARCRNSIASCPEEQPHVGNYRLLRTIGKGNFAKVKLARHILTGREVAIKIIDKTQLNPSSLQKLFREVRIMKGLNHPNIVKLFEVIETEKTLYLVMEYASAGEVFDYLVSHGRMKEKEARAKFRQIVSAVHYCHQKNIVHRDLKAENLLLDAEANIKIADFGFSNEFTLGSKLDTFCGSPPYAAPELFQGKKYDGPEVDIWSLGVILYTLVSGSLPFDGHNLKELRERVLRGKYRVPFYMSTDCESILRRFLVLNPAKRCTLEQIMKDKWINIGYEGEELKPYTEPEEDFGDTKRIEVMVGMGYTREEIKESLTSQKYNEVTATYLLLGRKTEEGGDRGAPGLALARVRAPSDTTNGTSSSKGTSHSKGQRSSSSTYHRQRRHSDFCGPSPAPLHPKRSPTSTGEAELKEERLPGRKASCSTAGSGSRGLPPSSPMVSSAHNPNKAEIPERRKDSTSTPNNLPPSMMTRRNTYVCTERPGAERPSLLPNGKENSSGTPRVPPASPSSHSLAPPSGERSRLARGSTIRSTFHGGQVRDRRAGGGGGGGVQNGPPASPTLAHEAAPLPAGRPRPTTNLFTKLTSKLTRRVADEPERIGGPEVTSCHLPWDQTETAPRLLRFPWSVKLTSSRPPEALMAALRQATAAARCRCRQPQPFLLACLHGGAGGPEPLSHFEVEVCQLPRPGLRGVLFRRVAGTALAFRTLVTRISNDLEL

[5] = system: Epidermal growth factor receptor (Homo sapiens), P00533 [L858R]; assay: Inhibition of EGFR L858R mutant at 1 uM; type: protein assay; procedure, shortened: as §1
[6] = target: MAP/microtubule affinity-regulating kinase 3 (Homo sapiens) (UniProt P27448); assay: Inhibition of MARK3 at 1 uM; procedure, shortened: as §2
[7] = target: Serine/threonine-protein kinase PRP4 homolog (Homo sapiens) (UniProt Q13523); assay: Inhibition of PRP4 at 1 uM
[8] = target: T3, Mitogen-activated protein kinase kinase kinase 3 (Homo sapiens) (UniProt Q99759); assay: Inhibition of MAP3K3 at 1 uM
T3 sequence (whole entry): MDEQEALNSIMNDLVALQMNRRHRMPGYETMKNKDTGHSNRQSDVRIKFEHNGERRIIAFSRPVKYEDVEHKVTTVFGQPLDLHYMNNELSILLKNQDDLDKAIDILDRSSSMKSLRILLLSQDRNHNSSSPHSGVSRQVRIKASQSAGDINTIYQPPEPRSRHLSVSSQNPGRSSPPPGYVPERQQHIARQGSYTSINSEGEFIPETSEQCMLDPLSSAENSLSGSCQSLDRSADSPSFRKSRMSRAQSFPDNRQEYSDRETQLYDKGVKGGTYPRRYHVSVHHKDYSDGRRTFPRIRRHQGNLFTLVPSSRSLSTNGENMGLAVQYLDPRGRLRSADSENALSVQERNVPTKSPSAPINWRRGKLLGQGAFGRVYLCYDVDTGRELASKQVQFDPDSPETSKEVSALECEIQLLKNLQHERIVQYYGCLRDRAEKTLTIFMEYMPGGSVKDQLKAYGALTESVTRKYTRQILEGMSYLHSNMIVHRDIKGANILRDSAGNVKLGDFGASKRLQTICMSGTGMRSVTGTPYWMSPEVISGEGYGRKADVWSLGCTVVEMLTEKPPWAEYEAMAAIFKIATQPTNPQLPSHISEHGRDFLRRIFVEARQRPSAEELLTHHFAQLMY

[9] = system: Mast/stem cell growth factor receptor Kit (Homo sapiens), P10721 [D816V]; assay: Inhibition of KIT D816V mutant at 1 uM
Procedure, shortened: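 Single-concentration screen on the Ambit KINOMEscan platform, run against a panel of 250–400 kinases. Per-kinase inhibition was also summarized as S(90), the fraction of kinases inhibited by more than 90%.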

Tyrosine-protein kinase Fes/Fps (Homo sapiens), sequence (P07332 whole entry): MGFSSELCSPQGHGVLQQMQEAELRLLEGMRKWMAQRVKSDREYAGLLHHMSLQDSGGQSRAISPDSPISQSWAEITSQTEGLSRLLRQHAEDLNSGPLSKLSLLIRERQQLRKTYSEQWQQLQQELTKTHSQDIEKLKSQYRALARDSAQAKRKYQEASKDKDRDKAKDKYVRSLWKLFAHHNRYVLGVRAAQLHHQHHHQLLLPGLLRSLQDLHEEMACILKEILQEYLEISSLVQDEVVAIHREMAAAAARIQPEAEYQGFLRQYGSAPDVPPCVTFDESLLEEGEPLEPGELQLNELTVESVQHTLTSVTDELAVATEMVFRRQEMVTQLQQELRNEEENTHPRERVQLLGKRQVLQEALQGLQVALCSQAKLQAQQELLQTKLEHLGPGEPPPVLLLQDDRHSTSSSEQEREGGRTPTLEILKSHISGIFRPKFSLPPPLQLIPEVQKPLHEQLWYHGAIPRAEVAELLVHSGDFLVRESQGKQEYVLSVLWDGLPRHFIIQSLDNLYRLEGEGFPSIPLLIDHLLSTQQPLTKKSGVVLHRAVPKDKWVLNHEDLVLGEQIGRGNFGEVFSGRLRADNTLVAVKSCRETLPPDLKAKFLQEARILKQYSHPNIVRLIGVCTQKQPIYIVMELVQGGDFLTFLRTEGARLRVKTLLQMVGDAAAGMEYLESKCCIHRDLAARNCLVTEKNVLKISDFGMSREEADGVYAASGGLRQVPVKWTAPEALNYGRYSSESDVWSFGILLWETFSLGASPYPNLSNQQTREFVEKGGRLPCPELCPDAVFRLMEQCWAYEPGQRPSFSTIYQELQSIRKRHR
Phosphatidylinositol 4-phosphate 3-kinase C2 domain-containing subunit beta (Homo sapiens), sequence (O00750 whole entry, the tested form may be a part): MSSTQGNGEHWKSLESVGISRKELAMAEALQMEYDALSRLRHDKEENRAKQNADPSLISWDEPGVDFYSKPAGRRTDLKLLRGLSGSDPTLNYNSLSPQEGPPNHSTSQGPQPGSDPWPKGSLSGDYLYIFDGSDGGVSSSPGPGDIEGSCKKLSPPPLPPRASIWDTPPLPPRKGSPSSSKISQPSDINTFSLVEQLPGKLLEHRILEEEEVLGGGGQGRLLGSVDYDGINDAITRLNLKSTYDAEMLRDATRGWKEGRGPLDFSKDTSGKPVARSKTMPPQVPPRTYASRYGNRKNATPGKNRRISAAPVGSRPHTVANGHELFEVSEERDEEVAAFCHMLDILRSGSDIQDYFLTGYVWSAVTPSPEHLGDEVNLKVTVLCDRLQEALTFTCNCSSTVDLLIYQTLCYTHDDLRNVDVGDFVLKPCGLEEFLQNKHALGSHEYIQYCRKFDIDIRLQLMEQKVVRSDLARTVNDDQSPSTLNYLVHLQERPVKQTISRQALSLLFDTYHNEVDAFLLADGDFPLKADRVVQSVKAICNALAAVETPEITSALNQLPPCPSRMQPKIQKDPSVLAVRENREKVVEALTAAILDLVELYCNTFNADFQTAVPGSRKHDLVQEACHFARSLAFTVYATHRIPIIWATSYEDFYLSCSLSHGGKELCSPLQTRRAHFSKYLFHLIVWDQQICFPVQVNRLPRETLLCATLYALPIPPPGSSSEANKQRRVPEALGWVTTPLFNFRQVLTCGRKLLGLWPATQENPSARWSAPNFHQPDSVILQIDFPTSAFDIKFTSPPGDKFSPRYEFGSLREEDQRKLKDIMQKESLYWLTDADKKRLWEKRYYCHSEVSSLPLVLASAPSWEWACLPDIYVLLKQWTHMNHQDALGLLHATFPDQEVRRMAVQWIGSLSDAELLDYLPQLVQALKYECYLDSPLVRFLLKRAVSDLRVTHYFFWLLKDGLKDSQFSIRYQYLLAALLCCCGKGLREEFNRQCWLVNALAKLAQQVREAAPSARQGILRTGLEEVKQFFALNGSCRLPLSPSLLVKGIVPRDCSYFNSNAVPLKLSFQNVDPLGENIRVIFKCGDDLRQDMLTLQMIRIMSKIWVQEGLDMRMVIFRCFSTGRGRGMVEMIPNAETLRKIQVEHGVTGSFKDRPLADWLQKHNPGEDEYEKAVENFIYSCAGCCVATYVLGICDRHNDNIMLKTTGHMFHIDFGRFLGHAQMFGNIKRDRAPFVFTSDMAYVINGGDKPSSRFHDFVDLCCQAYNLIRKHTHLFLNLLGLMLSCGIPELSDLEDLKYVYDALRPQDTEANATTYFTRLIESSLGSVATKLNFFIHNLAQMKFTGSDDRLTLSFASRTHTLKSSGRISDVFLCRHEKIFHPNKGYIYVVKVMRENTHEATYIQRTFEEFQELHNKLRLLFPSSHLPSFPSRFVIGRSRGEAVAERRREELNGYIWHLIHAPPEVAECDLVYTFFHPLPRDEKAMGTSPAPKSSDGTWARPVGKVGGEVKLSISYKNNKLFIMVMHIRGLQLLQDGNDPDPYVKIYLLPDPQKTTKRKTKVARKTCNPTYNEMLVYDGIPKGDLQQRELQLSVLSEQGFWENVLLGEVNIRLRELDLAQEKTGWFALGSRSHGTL
Mast/stem cell growth factor receptor Kit (Homo sapiens), P10721 [D816V], sequence (P10721 whole entry D816V): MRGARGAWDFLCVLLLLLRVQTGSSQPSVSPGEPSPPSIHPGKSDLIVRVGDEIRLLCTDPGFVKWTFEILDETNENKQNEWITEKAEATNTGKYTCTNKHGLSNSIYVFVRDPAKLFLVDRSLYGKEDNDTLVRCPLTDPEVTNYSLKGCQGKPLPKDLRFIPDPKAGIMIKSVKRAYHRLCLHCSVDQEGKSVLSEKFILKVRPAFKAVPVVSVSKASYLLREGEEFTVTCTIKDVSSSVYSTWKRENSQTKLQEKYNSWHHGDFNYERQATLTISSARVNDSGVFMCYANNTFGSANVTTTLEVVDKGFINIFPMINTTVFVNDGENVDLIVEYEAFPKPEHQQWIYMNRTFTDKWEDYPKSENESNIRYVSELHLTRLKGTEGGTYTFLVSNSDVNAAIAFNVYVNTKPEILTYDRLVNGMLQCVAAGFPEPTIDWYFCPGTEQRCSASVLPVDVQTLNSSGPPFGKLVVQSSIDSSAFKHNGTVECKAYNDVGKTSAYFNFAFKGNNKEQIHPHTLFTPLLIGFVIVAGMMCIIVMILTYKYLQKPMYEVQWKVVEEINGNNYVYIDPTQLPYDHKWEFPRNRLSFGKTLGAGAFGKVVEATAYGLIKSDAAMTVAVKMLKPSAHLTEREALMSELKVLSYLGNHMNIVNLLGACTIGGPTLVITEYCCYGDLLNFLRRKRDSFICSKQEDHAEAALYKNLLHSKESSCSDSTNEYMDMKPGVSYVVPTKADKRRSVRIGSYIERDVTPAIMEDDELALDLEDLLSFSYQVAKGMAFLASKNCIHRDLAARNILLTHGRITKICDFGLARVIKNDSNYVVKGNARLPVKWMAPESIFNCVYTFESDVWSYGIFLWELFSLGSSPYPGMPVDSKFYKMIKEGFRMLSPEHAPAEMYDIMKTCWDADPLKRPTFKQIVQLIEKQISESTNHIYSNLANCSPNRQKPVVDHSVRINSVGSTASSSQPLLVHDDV
Serine/threonine-protein kinase PRP4 homolog (Homo sapiens), sequence (Q13523 whole entry): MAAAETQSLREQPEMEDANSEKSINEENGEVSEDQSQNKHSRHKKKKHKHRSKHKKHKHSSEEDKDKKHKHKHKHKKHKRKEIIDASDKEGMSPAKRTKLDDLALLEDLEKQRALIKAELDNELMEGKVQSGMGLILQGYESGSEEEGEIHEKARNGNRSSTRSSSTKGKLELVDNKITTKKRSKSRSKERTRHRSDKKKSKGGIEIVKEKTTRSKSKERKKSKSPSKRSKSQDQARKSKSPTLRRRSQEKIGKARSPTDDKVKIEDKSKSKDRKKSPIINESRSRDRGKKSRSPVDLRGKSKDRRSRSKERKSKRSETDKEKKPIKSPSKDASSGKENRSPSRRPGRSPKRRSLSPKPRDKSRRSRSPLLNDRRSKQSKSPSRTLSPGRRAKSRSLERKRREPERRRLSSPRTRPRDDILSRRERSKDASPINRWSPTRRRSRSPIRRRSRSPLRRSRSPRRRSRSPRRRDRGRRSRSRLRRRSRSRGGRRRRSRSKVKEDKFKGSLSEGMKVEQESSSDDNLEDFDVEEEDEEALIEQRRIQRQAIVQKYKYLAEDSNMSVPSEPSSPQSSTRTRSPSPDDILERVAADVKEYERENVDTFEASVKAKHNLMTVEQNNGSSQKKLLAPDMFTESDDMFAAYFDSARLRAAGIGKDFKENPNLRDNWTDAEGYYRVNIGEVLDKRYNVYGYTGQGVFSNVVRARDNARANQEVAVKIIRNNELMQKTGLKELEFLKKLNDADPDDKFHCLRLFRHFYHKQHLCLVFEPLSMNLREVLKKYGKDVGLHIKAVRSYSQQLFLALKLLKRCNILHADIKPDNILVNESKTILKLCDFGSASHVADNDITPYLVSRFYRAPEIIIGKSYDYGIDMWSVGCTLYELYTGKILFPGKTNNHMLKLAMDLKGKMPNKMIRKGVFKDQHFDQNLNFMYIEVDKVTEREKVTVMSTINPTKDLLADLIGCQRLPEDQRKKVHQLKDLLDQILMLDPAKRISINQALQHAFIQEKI

Compound	inhibition [1]	inhibition [2]	inhibition [3]	inhibition [4]	inhibition [5]	inhibition [6]	inhibition [7]	inhibition [8]	inhibition [9]
CN1CCN(c2ccc(-c3cnc4c(c3)N(Cc3cc(F)ccc3F)CCN4)cn2)CC1	< 50%	< 50%	< 50%	< 50%	< 50%	< 50%	< 50%	< 50%	< 50%
O=C(c1ccc(-c2cnc3c(c2)N(Cc2cc(Cl)ccc2C(F)(F)F)CCN3)cc1)N1CCC(N2CCCC2)CC1		< 50%	< 50%	< 50%	< 50%	< 50%			< 50%
O=C(c1ccc(-c2cnc3c(c2)N(Cc2cc(Cl)ccc2C(F)(F)F)CCN3)cc1)N1CCCCC1		< 50%	< 50%	< 50%	< 50%	< 50%			< 50%
CN1CCN(c2ccc(-c3cnc4c(c3)N(Cc3c(F)ccc(F)c3Cl)CCN4)cn2)CC1	< 50%	< 50%	< 50%	< 50%	< 50%	< 50%	< 50%	< 50%	< 50%
COC1CCN(C(=O)c2ccc(-c3cnc4c(c3)N(Cc3cc(Cl)ccc3C(F)(F)F)CCN4)cc2)CC1		< 50%	< 50%	< 50%	< 50%	< 50%			< 50%
O=C(O)c1ccc(-c2cnc3c(c2)N(Cc2cc(Cl)ccc2C(F)(F)F)CCN3)cc1		< 50%	< 50%	< 50%	< 50%	< 50%			< 50%
CC(=O)N1CCN(c2cc(-c3cnc4c(c3)N(Cc3cc(Cl)ccc3C(F)(F)F)CCN4)ccn2)CC1	< 50%	< 50%	< 50%	< 50%	< 50%	< 50%	< 50%	< 50%	< 50%
FC(F)(F)c1ccc(Cl)cc1CN1CCNc2ncc(-c3ccnc(N4CCNCC4)c3)cc21	< 50%	< 50%	< 50%	< 50%	< 50%	< 50%	< 50%	88%	76%
CN1CCN(c2ccc(-c3cnc4c(c3)N(Cc3cc(Cl)ccc3C(F)(F)F)CCN4)cn2)CC1	< 50%	< 50%	< 50%	< 50%	< 50%	< 50%	< 50%	< 50%	< 50%
CN1CCN(c2ccc(-c3cnc4c(c3)N(Cc3cc(Cl)ccc3Cl)CCN4)cn2)CC1	< 50%	< 50%	< 50%	< 50%	< 50%	< 50%	< 50%	< 50%	< 50%
